In ChEMBL document CHEMBL4665652, “Discovery of novel quinoline sulphonamide derivatives as potent, selective and orally active RORγ inverse agonists” (Bioorg Med Chem Lett, 2019):

Tests used:
[1] = (§1) In vivo inverse agonist activity at RORgamma in MOG(35-55) peptide/PTX-induced mechanistic C57BL/6 mouse model assessed as anti-CD3 induced IL-6 level in serum at 30 mg/kg, po dosed for 5 days during MOG/PTX priming and followed by 45 mins prior to anti-CD3 challenge and measured after 2 hrs relative to control; type: functional; conditions: time 5 day
Method in brief: (§2)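 Mice immunized with mouse MOG35-55 peptide plus pertussis toxin. After 5 days, compound given orally as a suspension in methylcellulose 400cp + 1% poloxamer, 45 min before an anti-CD3 challenge. Circulating cytokines measured 2 h later. Comparison vs vehicle by Dunnett post test.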

[2] = as §1, with “10” for “30”; type: functional; conditions: time 5 day; method in brief: as §2

CNC(=O)[C@@H]1CCCN1S(=O)(=O)c1ccc(Cl)c(COc2cccc3c(-c4cncn4C)cc(C(C)C)nc23)c1Cl gave an Activity [1] of -56% and an Activity [2] of -29%.
